Measured values reported in ChEMBL document CHEMBL3399929 (Bioorg Med Chem, 2015).
In brackets after ≈: the same amount, converted by molar mass. Activity calls are given as the source filed them. The calls are words filed in the database; no cut-off is given here.

Assays:
[1] = test system: Mycobacterium tuberculosis; test: Bactericidal activity against non-replicating Mycobacterium tuberculosis H37Rv Wayne model under hypoxic/oxygen depleted conditions assessed as log reduction after 4 days by serial dilution assay; type: functional
Method in brief: (§1)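 Wayne hypoxia model. A mid-log 7H9 culture was diluted to about 10^5 cfu/mL, and 10 mL was sealed in 20 mL headspace vials. Vials were stirred slowly at 37 °C for 20–22 days, until methylene blue indicator (1.5 µg/mL) decolorized. Drug was then injected through the septum, and vials were incubated 4 more days at 37 °C. Tests were run in duplicate, with CFU counted on 7H10 agar plates.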

[2] = test system: Mycolicibacterium smegmatis; test: Inhibition of Mycobacterium smegmatis TMC 607 ATP synthase at 100 uM incubated for 10 mins prior to NADH addition measured after 1 hr by luminescence assay
Method in brief: (§2)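 Inverted membrane vesicles from M. smegmatis were diluted to 100 µg protein/mL in 50 mM MOPS pH 7.5 with 10 mM MgCl2. Vesicles were preincubated with compound for 10 min at room temperature with stirring, then given 2.5 mM NADH for 1 min. The reaction was started with 1 mM ADP plus 10 mM potassium phosphate and run for 1 h. It was quenched with EDTA/TCA, and ATP was read by luciferase luminescence.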

Mus musculus = species: Mus musculus; test: Inhibition of Swiss mouse liver ATP synthase at 100 uM after 1 hr
Method in brief: (§3)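 Liver mitochondria came from an overnight-fasted adult Swiss mouse, isolated by differential centrifugation in sucrose/Tris-MOPS/EGTA buffer pH 7.4 and assayed the same day. Mitochondria (100 µg) were stirred at room temperature with 100 µM compound in Tris/HCl, sucrose, 5 mM MgCl2 and 100 µM diadenosine pentaphosphate, pH 7.4. The reaction was started with 1 mM ADP, 20 mM Pi and 50 mM succinate, stopped after 1 h with EDTA-TCA, and ATP was read by luciferase.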

[3] = target: ATP synthase (Mycobacterium tuberculosis) (UniProt P9WPU9+P9WPU5+P9WPU7+P9WPV5+P9WPS1+P9WPV1+P9WPV7+P9WPV3); test: Inhibition of Mycobacterium tuberculosis H37Rv ATP synthase assessed as reduction in total ATP content at 100 uM after 18 hrs by bead-vortexing settling method; type: protein-complex assay
Method in brief: (§4)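 H37Rv was declumped by bead-vortexing and settling, adjusted to McFarland 1, then diluted 100-fold. Portions of 1 mL in tubes with 0.5 mm glass beads were exposed to compound for 18 h at 37 °C. Samples were heated 8–10 min, chilled on ice, and bead-beater lysed. Cleared lysate ATP was measured by luciferase assay.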

[4] = test system: Mycobacterium tuberculosis; test: Bactericidal activity against non-replicating Mycobacterium tuberculosis H37Rv Wayne model under hypoxic/oxygen depleted conditions assessed as log reduction at 100 ug/ml after 4 days by serial dilution assay; type: functional; method in brief: as §1
[5] = Inhibition of Mycobacterium smegmatis TMC 607 ATP synthase incubated for 10 mins prior to NADH addition measured after 1 hr by luminescence assay; parameters: species or system Mycolicibacterium smegmatis
[6] = test system: Mycobacterium tuberculosis; test: Bactericidal activity against non-replicating Mycobacterium tuberculosis H37Rv Wayne model under hypoxic/oxygen depleted conditions assessed as log reduction at 5 ug/ml after 4 days by serial dilution assay; type: functional; method in brief: as §1
[7] = test system: Mycobacterium tuberculosis; test: Antimycobacterial activity against Mycobacterium tuberculosis H37Rv after 4 weeks by agar dilution assay; type: functional
Method in brief: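 Agar dilution method. DMSO stocks (5 mg/mL) were serially diluted in DMSO, and 0.1 mL of each was mixed into 1.9 mL Middlebrook 7H10 agar with OADC and set as slants. Each tube received about 10^5 bacilli from a 3-week Lowenstein–Jensen culture suspended in saline with 0.05% Tween-80. Tubes were incubated at 37 °C for 4 weeks. MIC was the lowest concentration with no visible growth.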

[8] = test system: Mycolicibacterium smegmatis; test: Inhibition of Mycobacterium smegmatis TMC 607 ATP synthase at 0.3 uM incubated for 10 mins prior to NADH addition measured after 1 hr by luminescence assay; method in brief: as §2
[9] = test system: Mycobacterium tuberculosis H37Rv; test: Inhibition of Mycobacterium tuberculosis H37Rv ATP synthase assessed as reduction in total ATP content at 0.5 ug/ml after 18 hrs by bead-vortexing settling method; method in brief: as §4
Klebsiella pneumoniae = test: Antibacterial activity against Klebsiella pneumoniae ATCC 27736 at 50 ug/ml; type: functional, organism-based
Candida albicans = test: Antifungal activity against Candida albicans at 50 ug/ml; type: functional, organism-based
Sporothrix schenckii = test: Antifungal activity against Sporothrix schenckii at 50 ug/ml; type: functional, organism-based
[10] = test system: Mycobacterium tuberculosis H37Rv; test: Inhibition of Mycobacterium tuberculosis H37Rv ATP synthase assessed as reduction in total ATP content at 12.5 ug/ml after 18 hrs by bead-vortexing settling method; method in brief: as §4
[11] = test system: Trichophyton mentagrophytes; test: Antifungal activity against Trichophyton mentagrophytes at 50 ug/ml; type: functional, organism-based
Aspergillus fumigatus = test: Antifungal activity against Aspergillus fumigatus at 50 ug/ml; type: functional, organism-based
[12] = Cytotoxicity against African green monkey Vero cells after 72 hrs yb resazurin assay; type: cell-based; details: chlorocebus sabaeus
Method in brief: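 Vero cells were seeded overnight in RPMI with 10% heat-inactivated FBS at 37 °C, 5% CO2. Cells were exposed in triplicate to concentrations from 100 to 1.56 µg/mL for 72 h. Resazurin (0.1%) was then added for 4–5 h, and fluorescence was read at ex 530/em 590 nm. CC50 was derived from the fluorescence plot.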

[13] = Inhibition of Swiss mouse liver ATP synthase after 1 hr; method in brief: as §3
[14] = test system: Mycobacterium tuberculosis; test: Bactericidal activity against non-replicating Mycobacterium tuberculosis H37Rv Wayne model under hypoxic/oxygen depleted conditions assessed as log reduction at 10 ug/ml after 4 days by serial dilution assay; type: functional; method in brief: as §1
Staphylococcus aureus = test: Antibacterial activity against Staphylococcus aureus ATCC 25923 at 50 ug/ml; type: functional, organism-based
Candida parapsilosis = test: Antifungal activity against Candida parapsilosis ATCC 22019 at 50 ug/ml; type: functional, organism-based
[15] = test system: Mycobacterium tuberculosis H37Rv; test: Inhibition of Mycobacterium tuberculosis H37Rv ATP synthase assessed as reduction in total ATP content at 50 ug/ml after 18 hrs by bead-vortexing settling method; method in brief: as §4
Escherichia coli = test: Antibacterial activity against Escherichia coli ATCC 9637 at 50 ug/ml; type: functional, organism-based
Pseudomonas aeruginosa = test: Antibacterial activity against Pseudomonas aeruginosa ATCC BAA-427 at 50 ug/ml; type: functional, organism-based
[16] = Cytotoxicity against mouse bone marrow macrophages […]; type: cell-based; details: macrophage
Cryptococcus neoformans = test: Antifungal activity against Cryptococcus neoformans at 50 ug/ml; type: functional, organism-based
[17] = Selectivity ratio of IC50 for Mycobacterium smegmatis TMC 607 ATP synthase to IC50 for Swiss mouse liver ATP synthase
[18] = Selectivity index, ratio of CC50 for African green monkey Vero cells to MIC100 for Mycobacterium tuberculosis H37Rv; type: toxicity, cell-based; details: read-out: Selectivity Index
Method in brief: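 Selectivity index is CC50 from the Vero resazurin assay divided by the agar-dilution MIC against H37Rv.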

With `C(=NC1CCCCC1)=NC1CCCCC1` [DICYCLOHEXYLCARBODIIMIDE] the MIC100 [1] was “inactive”, the inhibition [2] was 99.5% and the inhibition (Mus musculus) was 83%. The inhibition [3] was 30% and the log10CFU/ml [4] was 4.68.

In the case of `NNC(=O)c1ccncc1` [ISONIAZID], the MIC ([1]; Mycobacterium tuberculosis, H37Rv, 96 h, read-out: MIC100) is reported as at most 0.12 µg/mL, the IC50 [5] is reported as “Not Active” and the log10CFU/ml [6] is reported as 0.21. For the same molecule, the MIC ([7]; Mycobacterium tuberculosis, H37Rv, 672 h, read-out: MIC100) was 0.1 µg/mL (≈ 0.729 µM), the inhibition [8] was 0% and the inhibition [9] was 78.5%.

With `CCN(CC)Cc1cc(N(c2cc(C)nc3cc(Cl)ccc23)S(=O)(=O)c2ccc(Cl)cc2Cl)ccc1O` the MIC100 [1] was 3.12 µg/mL (≈ 5.39 µM), the IC50 ([5]; read-out: IC50) was 630 nM and the Activity (Klebsiella pneumoniae) was “inactive”. For the same molecule, the Activity (Candida albicans) was “inactive”, the Activity (Sporothrix schenckii) was “inactive” and the inhibition [10] was 54%. The Activity [11] was “inactive”, the Activity (Aspergillus fumigatus) was “inactive” and the CC50 at 72 h [12] was over 300 µg/mL. It also gave an IC50 [13] of over 100000 nM, an MIC100 [7] of 3.12 µg/mL (≈ 5.39 µM) and a log10CFU/ml [14] of 0.79. For the same molecule, the Activity (Staphylococcus aureus) was “inactive”, the Activity (Candida parapsilosis) was “inactive” and the inhibition [15] was 26%. For the same molecule, the Activity (Escherichia coli) was “inactive”, the Activity (Pseudomonas aeruginosa) was “inactive” and the Activity [16] was “Non-toxic”. The Activity (Cryptococcus neoformans) was “inactive”, the Ratio IC50 [17] was over 155 and the selectivity ratio [18] was over 48. It also gave a log10CFU/ml [4] of 1.64.
